According to ChEMBL document CHEMBL1144028, “Novel 2,3-dihydro-1,4-benzoxazines as potent and orally bioavailable inhibitors of tumor-driven angiogenesis” (J Med Chem, 2008):
In brackets after ≈: the same amount, converted by molar mass.

What was measured:
[1] = target: Hepatocyte growth factor receptor (Homo sapiens, UniProt P08581); test: Inhibition of c-Met
[2] = tested on: HUVEC; test: Inhibition of FGF-induced proliferation of HUVEC cells; assay type: functional, cell-based; settings: Homo sapiens
Outline: (§1)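 Human umbilical vein endothelial cell proliferation driven by VEGF or by FGF; IC50 is the mean of two or more separate determinations, each in duplicate.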

[3] = tested on: HUVEC; test: Inhibition of VEGF-induced proliferation of HUVEC cells; assay type: functional, cell-based; settings: Homo sapiens; outline: as §1
[4] = target: Tyrosine-protein kinase Lck (Homo sapiens, UniProt P06239); test: Inhibition of Lck
[5] = target: Angiopoietin-1 receptor (Homo sapiens, UniProt Q02763); test: Inhibition of Tie2
[6] = target: Vascular endothelial growth factor receptor 2 (Homo sapiens, UniProt P35968); test: Inhibition of KDR by HTRF assay
Outline: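 KDR read by homogeneous time-resolved fluorescence with a biotinylated gastrin substrate. IC50 is the mean of two or more separate determinations, each in duplicate.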

[7] = Solubility in simulated intestinal fluid; assay type: physicochemical; settings: simulated intestinal fluid; read-out: Solubility
Outline: (§2)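 Equilibrium solubility measured in 0.01 N HCl, PBS (pH 7), and simulated intestinal fluid.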

[8] = Solubility in 0.01 N HCl; assay type: physicochemical; settings: 0.01 N HCl; read-out: Solubility; outline: as §2
[9] = Solubility in PBS at pH 7; assay type: physicochemical; outline: as §2
[10] = Volume of distribution at steady state in Sprague-Dawley rat at 0.5 mg/kg, iv; assay type: ADME, organism-based; parameters: dose 0.5 mg/kg, route intravenous; settings: in vivo, read-out: Vdss
Outline: (§3)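 Male Sprague Dawley rats; single dose, 0.5 mg/kg iv or 2 mg/kg po; mean pharmacokinetic parameters reported.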

[11] = Metabolic stability in human liver microsomes; assay type: ADME, Microsome; settings: read-out: Stability
Outline: (§4)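 In vitro stability on incubation with human or rat liver microsomal preparations.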

[12] = Metabolic stability in rat liver microsomes; assay type: ADME, Microsome; settings: read-out: Stability; outline: as §4
[13] = Half life in Sprague-Dawley rat at 0.5 mg/kg, iv; assay type: ADME, organism-based; parameters: dose 0.5 mg/kg, route intravenous; settings: in vivo; outline: as §3
[14] = Clearance in Sprague-Dawley rat at 0.5 mg/kg, iv; assay type: ADME, organism-based; parameters: dose 0.5 mg/kg, route intravenous; settings: in vivo; outline: as §3
[15] = Oral bioavailability in Sprague-Dawley rat at 2 mg/kg, po; assay type: ADME, organism-based; settings: in vivo; outline: as §3
[16] = AUC (0 to infinity) in Sprague-Dawley rat at 2 mg/kg, po; assay type: ADME, organism-based; parameters: time infinity, dose 2 mg/kg, route oral; settings: plasma; outline: as §3
[17] = Tmax in Sprague-Dawley rat at 2 mg/kg, po; assay type: ADME, organism-based; parameters: dose 2 mg/kg, route oral; settings: in vivo; outline: as §3
[18] = Cmax in Sprague-Dawley rat at 2 mg/kg, po; assay type: ADME, organism-based; parameters: dose 2 mg/kg, route oral; settings: in vivo; outline: as §3

Angiopoietin-1 receptor, sequence (Q02763 whole entry): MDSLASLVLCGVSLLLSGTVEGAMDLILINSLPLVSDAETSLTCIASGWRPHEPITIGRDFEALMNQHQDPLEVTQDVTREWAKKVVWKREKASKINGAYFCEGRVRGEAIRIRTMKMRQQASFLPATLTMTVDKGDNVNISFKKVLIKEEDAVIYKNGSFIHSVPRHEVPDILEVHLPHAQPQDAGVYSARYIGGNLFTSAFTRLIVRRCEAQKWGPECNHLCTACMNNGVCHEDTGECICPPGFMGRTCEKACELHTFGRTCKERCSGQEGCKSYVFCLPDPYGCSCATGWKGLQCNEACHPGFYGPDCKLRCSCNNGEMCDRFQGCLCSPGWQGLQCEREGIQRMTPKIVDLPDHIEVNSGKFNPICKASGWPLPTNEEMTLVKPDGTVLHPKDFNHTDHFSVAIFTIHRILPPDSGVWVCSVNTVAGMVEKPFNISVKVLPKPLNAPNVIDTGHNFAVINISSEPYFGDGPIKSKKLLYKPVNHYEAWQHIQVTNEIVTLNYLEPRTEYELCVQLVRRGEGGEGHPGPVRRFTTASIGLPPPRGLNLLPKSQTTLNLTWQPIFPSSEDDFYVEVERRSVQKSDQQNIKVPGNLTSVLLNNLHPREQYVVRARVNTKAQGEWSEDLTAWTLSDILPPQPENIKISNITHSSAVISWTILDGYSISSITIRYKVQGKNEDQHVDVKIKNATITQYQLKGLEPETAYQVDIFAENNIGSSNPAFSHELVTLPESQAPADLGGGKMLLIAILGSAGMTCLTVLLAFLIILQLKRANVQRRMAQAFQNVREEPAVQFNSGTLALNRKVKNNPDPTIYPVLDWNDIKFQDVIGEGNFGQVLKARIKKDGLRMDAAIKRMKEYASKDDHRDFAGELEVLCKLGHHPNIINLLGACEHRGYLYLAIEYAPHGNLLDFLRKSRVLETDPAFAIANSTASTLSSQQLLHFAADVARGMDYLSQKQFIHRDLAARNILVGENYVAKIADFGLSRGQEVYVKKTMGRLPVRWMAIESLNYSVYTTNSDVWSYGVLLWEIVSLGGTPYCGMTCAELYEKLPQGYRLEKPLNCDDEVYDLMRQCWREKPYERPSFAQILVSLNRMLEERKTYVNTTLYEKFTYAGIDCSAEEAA
Vascular endothelial growth factor receptor 2, sequence (P35968 whole entry): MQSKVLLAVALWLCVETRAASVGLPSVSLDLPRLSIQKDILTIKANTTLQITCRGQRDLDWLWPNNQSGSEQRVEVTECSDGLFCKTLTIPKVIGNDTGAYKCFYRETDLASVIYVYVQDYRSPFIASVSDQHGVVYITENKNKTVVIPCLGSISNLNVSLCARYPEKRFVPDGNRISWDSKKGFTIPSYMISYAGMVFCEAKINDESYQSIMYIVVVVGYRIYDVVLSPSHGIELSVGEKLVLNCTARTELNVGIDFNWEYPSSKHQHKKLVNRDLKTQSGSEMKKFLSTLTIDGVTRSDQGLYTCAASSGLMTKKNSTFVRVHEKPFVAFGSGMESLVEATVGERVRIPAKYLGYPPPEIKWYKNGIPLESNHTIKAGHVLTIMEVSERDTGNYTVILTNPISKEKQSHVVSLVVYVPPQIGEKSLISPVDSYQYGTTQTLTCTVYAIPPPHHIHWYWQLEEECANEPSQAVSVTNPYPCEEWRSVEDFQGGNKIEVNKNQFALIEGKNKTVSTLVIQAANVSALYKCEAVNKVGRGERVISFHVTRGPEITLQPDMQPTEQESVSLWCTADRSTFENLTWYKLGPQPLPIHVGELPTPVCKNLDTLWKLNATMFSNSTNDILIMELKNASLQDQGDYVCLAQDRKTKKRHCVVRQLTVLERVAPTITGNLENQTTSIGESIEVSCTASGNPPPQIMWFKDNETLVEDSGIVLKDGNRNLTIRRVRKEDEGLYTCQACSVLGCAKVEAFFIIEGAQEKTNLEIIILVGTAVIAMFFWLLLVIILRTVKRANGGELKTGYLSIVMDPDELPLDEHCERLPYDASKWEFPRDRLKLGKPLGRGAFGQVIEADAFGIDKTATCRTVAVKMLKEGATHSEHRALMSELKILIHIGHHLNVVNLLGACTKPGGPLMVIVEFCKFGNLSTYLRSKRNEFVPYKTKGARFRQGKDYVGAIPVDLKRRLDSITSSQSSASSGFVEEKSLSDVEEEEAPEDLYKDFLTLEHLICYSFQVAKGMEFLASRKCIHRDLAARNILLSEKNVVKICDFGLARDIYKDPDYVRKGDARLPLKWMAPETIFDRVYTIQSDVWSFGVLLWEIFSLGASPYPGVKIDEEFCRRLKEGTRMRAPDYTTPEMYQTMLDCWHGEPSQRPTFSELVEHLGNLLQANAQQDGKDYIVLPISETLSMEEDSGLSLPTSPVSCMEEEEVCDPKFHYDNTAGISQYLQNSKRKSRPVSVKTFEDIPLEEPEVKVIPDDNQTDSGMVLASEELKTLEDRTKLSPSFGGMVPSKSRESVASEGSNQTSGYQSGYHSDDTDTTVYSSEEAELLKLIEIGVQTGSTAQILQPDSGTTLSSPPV
Tyrosine-protein kinase Lck, sequence (P06239 whole entry): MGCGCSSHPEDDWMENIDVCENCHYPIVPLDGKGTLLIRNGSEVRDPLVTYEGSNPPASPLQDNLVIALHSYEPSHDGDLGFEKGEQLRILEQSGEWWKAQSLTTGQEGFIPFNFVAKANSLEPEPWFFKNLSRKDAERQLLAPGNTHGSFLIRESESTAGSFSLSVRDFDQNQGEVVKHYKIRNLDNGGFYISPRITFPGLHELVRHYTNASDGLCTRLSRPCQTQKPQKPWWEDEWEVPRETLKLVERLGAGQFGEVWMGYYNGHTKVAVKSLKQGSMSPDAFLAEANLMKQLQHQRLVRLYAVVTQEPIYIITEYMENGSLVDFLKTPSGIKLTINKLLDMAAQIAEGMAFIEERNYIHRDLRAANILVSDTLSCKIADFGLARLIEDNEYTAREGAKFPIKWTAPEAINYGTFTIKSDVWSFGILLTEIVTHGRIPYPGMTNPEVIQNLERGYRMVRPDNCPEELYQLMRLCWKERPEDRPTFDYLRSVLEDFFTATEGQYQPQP
Hepatocyte growth factor receptor, sequence (P08581 whole entry): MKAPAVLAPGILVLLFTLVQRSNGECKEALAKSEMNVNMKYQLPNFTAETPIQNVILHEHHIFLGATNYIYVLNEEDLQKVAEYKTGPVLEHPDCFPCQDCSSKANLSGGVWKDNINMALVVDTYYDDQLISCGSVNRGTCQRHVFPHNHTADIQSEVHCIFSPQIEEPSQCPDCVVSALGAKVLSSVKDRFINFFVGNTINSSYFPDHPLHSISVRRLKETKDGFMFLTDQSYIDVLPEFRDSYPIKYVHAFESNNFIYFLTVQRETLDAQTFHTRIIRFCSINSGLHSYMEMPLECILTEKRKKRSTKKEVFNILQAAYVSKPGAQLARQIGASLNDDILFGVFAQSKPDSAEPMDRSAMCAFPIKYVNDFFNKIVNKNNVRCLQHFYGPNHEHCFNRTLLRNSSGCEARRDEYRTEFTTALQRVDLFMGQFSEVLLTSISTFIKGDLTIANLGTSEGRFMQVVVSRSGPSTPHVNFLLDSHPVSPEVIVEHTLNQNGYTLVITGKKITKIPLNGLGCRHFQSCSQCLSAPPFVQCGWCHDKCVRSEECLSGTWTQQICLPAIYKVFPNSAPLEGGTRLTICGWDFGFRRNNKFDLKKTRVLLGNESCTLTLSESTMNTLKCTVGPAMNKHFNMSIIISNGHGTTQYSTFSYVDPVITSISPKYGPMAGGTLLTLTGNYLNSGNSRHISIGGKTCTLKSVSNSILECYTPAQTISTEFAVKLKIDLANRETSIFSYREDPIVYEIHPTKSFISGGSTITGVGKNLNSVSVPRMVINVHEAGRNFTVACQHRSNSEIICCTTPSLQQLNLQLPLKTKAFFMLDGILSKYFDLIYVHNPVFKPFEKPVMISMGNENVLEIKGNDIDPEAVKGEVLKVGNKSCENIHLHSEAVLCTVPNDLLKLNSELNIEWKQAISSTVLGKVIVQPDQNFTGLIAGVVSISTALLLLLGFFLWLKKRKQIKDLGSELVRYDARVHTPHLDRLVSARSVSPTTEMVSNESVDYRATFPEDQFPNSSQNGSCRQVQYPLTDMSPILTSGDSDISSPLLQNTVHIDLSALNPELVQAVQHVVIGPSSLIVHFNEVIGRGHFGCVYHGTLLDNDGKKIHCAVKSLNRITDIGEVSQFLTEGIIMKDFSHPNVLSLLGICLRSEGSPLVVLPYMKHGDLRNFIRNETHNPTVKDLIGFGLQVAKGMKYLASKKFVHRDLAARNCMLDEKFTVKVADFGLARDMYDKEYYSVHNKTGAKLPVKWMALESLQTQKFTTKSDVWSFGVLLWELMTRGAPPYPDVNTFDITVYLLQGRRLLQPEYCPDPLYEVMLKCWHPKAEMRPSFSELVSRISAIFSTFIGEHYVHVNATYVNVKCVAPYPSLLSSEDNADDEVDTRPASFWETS

Row | SMILES | IC50 [1] | IC50 [2] | IC50 [3] | IC50 [4] | IC50 [5] | IC50 [6] | solubility [7] | solubility [8] | solubility [9] | Vd [10] | microsomal CLint [11] | microsomal CLint [12] | half-life [13] | clearance [14] | bioavailability [15] | AUC(0-inf) [16] | Tmax [17] | Cmax [18]
1 | COc1cc2nccc(Oc3ccc4c(c3)OCCN4C(=O)Nc3cccc(C)c3)c2cc1OC | 350 nM | 190 nM | 0.6 nM |  |  |  |  |  |  |  |  |  |  |  |  |  |  | 
2 | COc1cc2nccc(Oc3ccc4c(c3)OCCN4C(=O)Nc3ccccc3C)c2cc1OC | 410 nM | 910 nM | 45 nM | 27 nM | 1600 nM | 1 nM |  |  |  |  |  |  |  |  |  |  |  | 
3 | COc1cc2nccc(Oc3ccc4c(C(=O)Nc5cccc(Cl)c5)cccc4c3)c2cc1OC |  |  |  |  |  |  | 36 µg/mL (≈ 74.2 µM) | 9.5 µg/mL (≈ 19.6 µM) | < 1 µg/mL |  |  |  |  |  |  |  |  | 
4 | COc1cc2nccc(Oc3ccc4c(c3)OCCN4C(=O)NCc3ccc(C)cc3)c2cc1OC | 500 nM | 1100 nM | 360 nM | 150 nM | 1500 nM | 26 nM |  |  |  |  |  |  |  |  |  |  |  | 
5 | COc1cc2nccc(Oc3ccc4c(c3)OCCN4C(=O)N[C@@H](C)c3ccccc3)c2cc1OC | 460 nM | 300 nM | 3 nM | 18 nM | 260 nM | 1 nM |  |  |  | 1.4 L/kg | 543 µL/min/mg | 188 µL/min/mg | 2.3 h | 16.3 mL/min/kg |  |  |  | 
6 | COc1cc2nccc(Oc3ccc4c(c3)OCCN4C(=O)NC(C)C)c2cc1OC | 1200 nM | 1100 nM | 52 nM | 1000 nM | > 4000 nM | 40 nM | 14 µg/mL (≈ 33.1 µM) | > 200 µg/mL | 3 µg/mL (≈ 7.08 µM) |  |  |  |  |  |  |  |  | 
7 | COc1cc2nccc(Oc3ccc4c(c3)OCCN4C(=O)Nc3ccccc3Cl)c2cc1OC | 290 nM | 230 nM | 73 nM | 2200 nM | 2200 nM | 19 nM |  |  |  |  |  |  |  |  |  |  |  | 
8 | CNC(=O)c1cccc2cc(Oc3ccnc4cc(OC)c(OC)cc34)ccc12 |  |  |  |  |  |  | 3 µg/mL (≈ 7.72 µM) | > 200 µg/mL | 1.4 µg/mL (≈ 3.6 µM) |  |  |  |  |  |  |  |  | 
9 | O=C(Nc1ccc(Cl)cc1)N1CCOc2cc(Oc3ncnc4[nH]ccc34)ccc21 | > 4000 nM | > 1000 nM | 230 nM | > 4000 nM | > 4000 nM | 77 nM |  |  |  |  |  |  |  |  |  |  |  | 
10 | COc1cc2nccc(Oc3ccc4c(c3)OCCN4C(=O)Nc3ccc(C)cc3)c2cc1C(N)=O | 260 nM | 300 nM | 1 nM | 19 nM | 430 nM | 0.5 nM |  |  |  | 1.4 L/kg | 62 µL/min/mg | 96 µL/min/mg | 1.6 h | 14.3 mL/min/kg | 28% | 650 ng·h/mL | 2.3 h | 160 ng/mL
11 | CNC(=O)c1cc(Oc2ccc3c(c2)OCCN3C(=O)Nc2ccc(Cl)cc2)ccn1 | > 4000 nM | > 1000 nM | > 1000 nM | > 4000 nM | > 4000 nM | 95 nM |  |  |  |  |  |  |  |  |  |  |  | 
12 | Cc1ccc(NC(=O)N2CCOc3cc(Oc4ncnc5[nH]ccc45)ccc32)cc1 | > 4000 nM | > 1000 nM | 230 nM | > 4000 nM | > 4000 nM | 26 nM |  |  |  |  |  |  |  |  |  |  |  | 
13 | CNC(=O)N1CCOc2cc(Oc3ccnc4cc(OC)c(OC)cc34)ccc21 | > 4000 nM | 370 nM | 100 nM | 2400 nM | > 4000 nM | 40 nM | 130 µg/mL (≈ 329 µM) | > 200 µg/mL | 46 µg/mL (≈ 116 µM) |  |  |  |  |  |  |  |  | 
14 | CNC(=O)c1cc(Oc2ccc3c(c2)OCCN3C(=O)Nc2ccc(C)cc2)ccn1 | > 4000 nM | > 1000 nM | > 1000 nM | > 4000 nM | > 4000 nM | 62 nM |  |  |  |  |  |  |  |  |  |  |  | 
15 | COc1cc2nccc(Oc3ccc4c(c3)OCCN4C(=O)NCc3ccccc3)c2cc1OC | 1600 nM | > 1100 nM | 237 nM | 500 nM | > 4000 nM | 53 nM |  |  |  |  |  |  |  |  |  |  |  | 
16 | CCNC(=O)N1CCOc2cc(Oc3ccnc4cc(OC)c(OC)cc34)ccc21 | 1400 nM | 780 nM | 23 nM | 1500 nM | > 4000 nM | 1 nM |  |  |  |  |  |  |  |  |  |  |  | 
17 | COc1cc2nccc(Oc3ccc4c(c3)OCCN4C(=O)Nc3cccc(Cl)c3)c2cc1OC | 230 nM | 220 nM | 0.4 nM | 4 nM | 9 nM | 1 nM | 28 µg/mL (≈ 56.9 µM) | 120 µg/mL (≈ 244 µM) | < 1 µg/mL |  |  |  |  |  |  |  |  | 
18 | COc1cc2nccc(Oc3ccc4c(c3)OCCN4C(N)=O)c2cc1OC | > 4000 nM | 1100 nM | 280 nM | > 4000 nM | > 4000 nM | 58 nM |  |  |  |  |  |  |  |  |  |  |  | 
19 | COc1cc2nccc(Oc3ccc4c(C(=O)NC(C)C)cccc4c3)c2cc1OC |  |  |  |  |  |  | 5.6 µg/mL (≈ 13.4 µM) | > 200 µg/mL | < 1 µg/mL |  |  |  |  |  |  |  |  | 
20 | COc1cc2nccc(Oc3ccc4c(c3)OCCN4C(=O)Nc3ccc(Cl)cc3)c2cc1C(N)=O | 160 nM | 290 nM | 1 nM | 21 nM | 290 nM | 0.6 nM |  |  |  | 0.5 L/kg | 48 µL/min/mg | 25 µL/min/mg | 2.6 h | 3.17 mL/min/kg | 46% | 4500 ng·h/mL | 2.3 h | 820 ng/mL
21 | COc1cc2nccc(Oc3ccc4c(c3)OCCN4C(=O)N[C@H](C)c3ccccc3)c2cc1OC | 210 nM | 1100 nM | 250 nM | 78 nM | > 4000 nM | 40 nM |  |  |  |  |  |  |  |  |  |  |  | 
22 | COc1cc2nccc(Oc3ccc4c(C(=O)Nc5ccc(F)cc5)cccc4c3)c2cc1OC |  |  |  |  |  |  | 1.3 µg/mL (≈ 2.77 µM) | 67 µg/mL (≈ 143 µM) | < 1 µg/mL |  |  |  |  |  |  |  |  | 
23 | COc1cc2nccc(Oc3ccc4c(C(=O)Nc5ccc(C)cc5)cccc4c3)c2cc1OC |  |  |  |  |  |  | 9.4 µg/mL (≈ 20.2 µM) | > 200 µg/mL | < 1 µg/mL |  |  |  |  |  |  |  |  | 
24 | COc1cc2nccc(Oc3ccc4c(c3)OCCN4C(=O)Nc3ccccc3)c2cc1OC | 650 nM | 340 nM | 0.6 nM | 188 nM | 386 nM | 1 nM |  |  |  | 2.1 L/kg | 62 µL/min/mg | 122 µL/min/mg | 1.2 h | 30 mL/min/kg |  |  |  | 
25 | COc1cc2nccc(Oc3ccc4c(C(=O)Nc5ccc(Cl)cc5)cccc4c3)c2cc1OC |  |  | 8 nM |  |  |  | 1.4 µg/mL (≈ 2.89 µM) |  | < 1 µg/mL |  |  |  |  |  |  |  |  | 
